The record followed here is ChEMBL document CHEMBL5120825, “The azulene scaffold from a medicinal chemist's perspective: Physicochemical and in vitro parameters relevant for drug discovery” (Eur J Med Chem, 2022).

The logP is a log measure of how a compound divides between an organic and an aqueous phase. What is called solubility (thermodynamic) is solubility found after equilibrating the solid with the medium. The logD is the decadic logarithm of the distribution of all forms, ionised or not, between an organic phase and buffer at a given pH.

≈ marks a conversion by molar mass, not a printed value.

The nature of series [1]: Lipophilicity, logP of the compound. In kind it is physicochemical. The note with it: octanol/water.
Series [2] can be described thus: Aqueous solubility of the compound at pH 2.2 incubated for 24 hrs under shaking condition by LC-UV analysis. Format: physicochemical. The note with it: aqueous medium. In outline:
(§1)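 The highest concentration tested was 250 μM, so results are capped at that level. Values are reported in µg/ml.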

Series [3] is described as follows: Aqueous solubility of the compound at pH 4.5 incubated for 24 hrs under shaking condition by LC-UV analysis. In kind it is physicochemical. The note with it: aqueous medium. The essentials:
as §1

Series [4] in a line: Aqueous solubility of the compound at pH 6.8 incubated for 24 hrs under shaking condition by LC-UV analysis. Format: physicochemical. The note with it: aqueous medium. In outline:
as §1

A short description of series [5]: Metabolic stability in human liver microsomes assessed as hepatic blood flow at 1 uM preincubated with compound followed by NADPH addition by LC-MS/MS analysis. In kind it is ADME, Microsome. The settings on record: read-out: QH.
The nature of series [6]: Octanol-water partition coefficient, logD of the compound at pH 2 by HPLC analysis. Format: physicochemical.
A short description of series [7]: Octanol-water partition coefficient, logD of the compound at pH 11 by HPLC analysis. Format: physicochemical.
Series [8] in a line: Permeability of the compound at pH 7.4 by PAMPA assay. In kind it is ADME. The settings on record: read-out: permeability.

Take `O=C(Nc1ccc2ccccc2c1)c1cccnc1`: the logP in series [1] (read-out: logP) was 2.4. Further, the figures for the solubility (thermodynamic) at 24 h in series [2], in series [3] and in series [4] were > 50 µg/mL, 6 µg/mL (≈ 24.2 µM) and 4 µg/mL (≈ 16.1 µM), respectively. Besides, the hepatic extraction ratio at 1 µM in series [5] was 0.67. Also, the logD came to 1.4 in series [6] (read-out: logD) and 2.4 in series [7] (read-out: logD).

`NC(=O)C1CCN(C(=O)c2cccc3ccccc23)CC1` came in with a logP in series [1] of 0.8. Besides, the Papp in series [8] was determined as 0.2 ×10⁻⁶ cm/s. Also, the solubility (thermodynamic) at 24 h was > 70 µg/mL in series [2], > 71 µg/mL in series [3] and > 71 µg/mL in series [4]. For the same molecule, the hepatic extraction ratio at 1 µM in series [5] was < 0.23. Further, the logD in series [6] was determined as 1.3; in series [7] (read-out: logD) it was 0.8.

Molecule `COC(=O)c1ccc2[nH]cc(C(=O)c3ccccc3)c2c1` yielded a logP in series [1] of 2.5. Besides, the Papp in series [8] came out at 2.8 ×10⁻⁶ cm/s. For the same molecule, the thermodynamic solubility at 24 h in series [2], in series [3] and in series [4] was < 1 µg/mL each time. Besides, the logD in series [6] is 2.9; in series [7] (read-out: logD), 2.5.

In the case of `COC(=O)c1ccc2c(C(=O)c3ccccc3)cc(C(=O)c3ccccc3)c-2cc1`, the logP in series [1] (read-out: logP) amounted to 5.5. Further, the Papp in series [8] was found to be 0.3 ×10⁻⁶ cm/s. For the same molecule, the solubility (thermodynamic) at 24 h in series [2], in series [3] and in series [4] was < 1 µg/mL in each case. For the same molecule, the logD in series [6] (read-out: logD) was found to be 5.6; in series [7] (read-out: logD), 5.5.

For the molecule `COC(=O)c1ccc2ccc(C(=O)c3ccccc3)c-2cc1`, the logP in series [1] (read-out: logP) turned out to be 4.7. Further, in series [8], the Papp is 0.1 ×10⁻⁶ cm/s. The thermodynamic solubility at 24 h in series [2], in series [3] and in series [4] was < 1 µg/mL each time. Moreover, the logD was determined as 4.8 in series [6] (read-out: logD) and 4.7 in series [7] (read-out: logD).

`Cn1c(NC(=O)Cn2ccccc2=O)cc2ccccc21` had a logP in series [1] of 1.1. In addition, the Papp in series [8] is 3.3 ×10⁻⁶ cm/s. In series [4], this molecule showed a thermodynamic solubility at 24 h of 3 µg/mL (≈ 10.7 µM). The hepatic extraction ratio at 1 µM in series [5] is < 0.23. Besides, the logD in series [6] and in series [7] was 1.5 each time.

Turning to `O=C(Cn1ccccc1=O)Nc1cc2ccccc2[nH]1`, the logP in series [1] was determined as 0.4. Further, the Papp in series [8] turned out to be 0.1 ×10⁻⁶ cm/s. Further, the solubility (thermodynamic) at 24 h was > 60 µg/mL in series [2], > 67 µg/mL in series [3] and > 67 µg/mL in series [4]. Moreover, the hepatic extraction ratio at 1 µM in series [5] is < 0.23. Also, the logD in series [6] and in series [7] was 1 each time.

In turn, `COC(=O)c1ccc2c(C(=O)Nc3ccccc3)cn(C)c2c1` displayed a logP in series [1] of 2.9. Moreover, the Papp in series [8] was found to be 2.2 ×10⁻⁶ cm/s. In addition, the thermodynamic solubility at 24 h in series [2], in series [3] and in series [4] was < 1 µg/mL throughout. The logD in series [6] and in series [7] was 3.4 throughout.

`COC(=O)c1ccc2c(c1)c(C(=O)c1ccccc1)cn2C(=O)c1ccccc1`: the logP in series [1] (read-out: logP) was 5.2. In addition, in series [8], the Papp came to 1.3 ×10⁻⁶ cm/s. Moreover, the thermodynamic solubility at 24 h in series [2], in series [3] and in series [4] was < 1 µg/mL in each case. For the same molecule, the logD in series [6] (read-out: logD) and in series [7] (read-out: logD) was 5.2 in each case.

With `COC(=O)c1ccc2ccc(C(=O)Nc3ccccc3)c-2cc1`, the logP in series [1] (read-out: logP) is 3.8. Also, in series [8], the Papp was 0.4 ×10⁻⁶ cm/s. Moreover, the thermodynamic solubility at 24 h in series [2], in series [3] and in series [4] was < 1 µg/mL each time. The logD in series [6] (read-out: logD) and in series [7] (read-out: logD) was 4 each time.

As for `COC(=O)c1ccc2ccn(C(=O)c3ccccc3)c2c1`, the logP in series [1] (read-out: logP) was 4.3. In addition, the Papp in series [8] was 0.5 ×10⁻⁶ cm/s. Besides, the solubility (thermodynamic) at 24 h in series [2], in series [3] and in series [4] was < 1 µg/mL throughout. The logD is 4.4 in series [6] (read-out: logD) and 4.3 in series [7] (read-out: logD).

As for `NC(=O)C1CCN(C(=O)c2c[nH]c3ccccc23)CC1`, the logP in series [1] was -0.2. For the same molecule, in series [8], the Papp is < 0.01 ×10⁻⁶ cm/s. Besides, the hepatic extraction ratio at 1 µM in series [5] was < 0.23. Also, the logD in series [6] is 0.3; in series [7] (read-out: logD), -0.2.

`CN1CCN(C(=O)c2ccc3[nH]cc(C(=O)c4ccccc4)c3c2)CC1`: the log partition coefficient (logP) in series [1] (read-out: logP) was 1.3. Moreover, in series [8], the Papp was 0.2 ×10⁻⁶ cm/s. Also, the solubility (thermodynamic) at 24 h in series [2] is > 74 µg/mL; in series [4], 69 µg/mL (≈ 199 µM). For the same molecule, in series [5], the hepatic extraction ratio at 1 µM is < 0.23. Also, the logD in series [6] (read-out: logD) turned out to be 0.5; in series [7] (read-out: logD) it was 1.3.

For `COC(=O)c1ccc2c(C(=O)c3ccccc3)c[nH]c2c1`, the logP in series [1] came out at 2.7. Also, the Papp in series [8] was 1.5 ×10⁻⁶ cm/s. Moreover, the thermodynamic solubility at 24 h in series [2], in series [3] and in series [4] was < 1 µg/mL each time. In addition, the results for the logD in series [6] and in series [7] (read-out: logD) were 3.1 and 2.7, respectively.

The molecule `CN(C)C(=O)Cc1ccc2cc[nH]c2c1` came in with a logP in series [1] of 1. Also, the Papp in series [8] came to 1.3 ×10⁻⁶ cm/s. Besides, the solubility (thermodynamic) at 24 h in series [2], in series [3] and in series [4] was > 51 µg/mL throughout. For the same molecule, the hepatic extraction ratio at 1 µM in series [5] is < 0.23. In addition, the logD is 1.4 in series [6] and 1 in series [7] (read-out: logD).

Take `COC(=O)c1ccc2c(ccn2C(=O)c2ccccc2)c1`: the lipophilicity (logP) in series [1] (read-out: logP) is 4.4. The Papp in series [8] stood at 0.5 ×10⁻⁶ cm/s. The thermodynamic solubility at 24 h in series [2], in series [3] and in series [4] was < 1 µg/mL each time. The logD in series [6] (read-out: logD) came to 4.5; in series [7] (read-out: logD), 4.4.

As for `COC(=O)c1ccc2c(C(=O)c3ccccc3)cn(C(=O)c3ccccc3)c2c1`, the logP in series [1] (read-out: logP) was 5.2. Also, the Papp in series [8] came out at 2.1 ×10⁻⁶ cm/s. For the same molecule, the solubility (thermodynamic) at 24 h in series [2], in series [3] and in series [4] was < 1 µg/mL each time. In addition, the logD in series [6] (read-out: logD) and in series [7] (read-out: logD) was 5.2 in each case.

As to `CN(C)C(=O)Cc1ccc2ccccc2c1`, in series [1], the logP was 2.4. Moreover, the Papp in series [8] was determined as 4.7 ×10⁻⁶ cm/s. For the same molecule, the results for the solubility (thermodynamic) at 24 h in series [2], in series [3] and in series [4] were 41 µg/mL (≈ 192 µM), 39 µg/mL (≈ 183 µM) and 40 µg/mL (≈ 188 µM), respectively. In addition, the hepatic extraction ratio at 1 µM in series [5] was found to be 0.4. In addition, the values for the log distribution coefficient (logD) in series [6] and in series [7] (read-out: logD) were 2.7 and 2.4, respectively.

`Cn1cc(C(=O)N2CCC(C(N)=O)CC2)c2ccccc21`: the logP in series [1] was 0.4. Besides, in series [8], the Papp stood at 0.2 ×10⁻⁶ cm/s. The solubility (thermodynamic) at 24 h was > 71 µg/mL in series [2], 44 µg/mL (≈ 154 µM) in series [3] and > 64 µg/mL in series [4]. Also, the hepatic extraction ratio at 1 µM in series [5] is < 0.23. For the same molecule, the logD in series [6] is 1.1; in series [7] (read-out: logD), 0.4.

As to `Cn1c(NC(=O)c2cccnc2)cc2ccccc21`, in series [1] (read-out: logP), the logP amounted to 1.3. Moreover, the Papp in series [8] was found to be 4.9 ×10⁻⁶ cm/s. The thermodynamic solubility at 24 h in series [2] is > 59 µg/mL. For the same molecule, in series [5], the hepatic extraction ratio at 1 µM turned out to be 0.23. Also, the logD in series [6] (read-out: logD) and in series [7] (read-out: logD) was -0.1 throughout.
